Results taken from ChEMBL document CHEMBL4689842, “EUbOPEN Chemogenomics Library wave 1” (2021).

Tested on: U2OS
Assay: Multiplex assay against U2OS
Format: toxicity, cell-based
Settings: human
Outline: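 Live cells were stained at seeding with Hoechst33342, BioTracker Green Microtubule Cytoskeleton Dye, MitoTracker Red and Annexin V Alexa Fluor 680. Following compound addition, they were imaged on a CQ1 microscope at 37°C and 5% CO2 and gated by CellPathfinder machine learning into Hoechst high-intensity objects or normal cells, with normal cells split into healthy, pyknosed or fragmented nuclei and pyknosed cells into mitotic or apoptotic. Tubulin, mitochondrial-mass and membrane-permeability phenotypes are per cents of healthy-nucleus cells.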

[1] = 12 h, 1 µM, compound concentration 1 uM, replicate 1
[2] = 12 h, 1 µM, compound concentration 1 uM, replicate 2
[3] = 12 h, 10 µM, compound concentration 10 uM, replicate 1
[4] = 12 h, 10 µM, compound concentration 10 uM, replicate 2
[5] = 24 h, 1 µM, compound concentration 1 uM, replicate 1
[6] = 24 h, 1 µM, compound concentration 1 uM, replicate 2
[7] = 24 h, 10 µM, compound concentration 10 uM, replicate 1
[8] = 24 h, 10 µM, compound concentration 10 uM, replicate 2
[9] = 48 h, 1 µM, compound concentration 1 uM, replicate 1
[10] = 48 h, 1 µM, compound concentration 1 uM, replicate 2
[11] = 48 h, 10 µM, compound concentration 10 uM, replicate 1
[12] = 48 h, 10 µM, compound concentration 10 uM, replicate 2

COc1cc(Nc2nccc(-c3cnn4nc(OC)ccc34)n2)cc(C(F)(F)F)c1
Population Apoptotic (%) [1]: 27% | Population Fragmented Nuclei (%) [1]: 12% | Population Healthy Nuclei (%) [1]: 74% | Population Hoechst High Intensity Objects (%) [1]: 7% | Population Membrane Permeable-Phenotype (%) [1]: 6% | Population Mitochondria Different-Phenotype (%) [1]: 12% | Population Mitotic Cells (%) [1]: 72% | Population Normal (%) [1]: 92% | Population Pyknosed Nuclei (%) [1]: 12% | Population Tubulin-Different-Phenotype (%) [1]: 9% | Total Cell Count [1]: 189 | Population Apoptotic (%) [2]: 50% | Population Fragmented Nuclei (%) [2]: 8% | Population Healthy Nuclei (%) [2]: 86% | Population Hoechst High Intensity Objects (%) [2]: 3% | Population Membrane Permeable-Phenotype (%) [2]: 2% | Population Mitochondria Different-Phenotype (%) [2]: 16% | Population Mitotic Cells (%) [2]: 50% | Population Normal (%) [2]: 96% | Population Pyknosed Nuclei (%) [2]: 5% | Population Tubulin-Different-Phenotype (%) [2]: 16% | Total Cell Count [2]: 44 | Population Apoptotic (%) [3]: 60% | Population Fragmented Nuclei (%) [3]: 32% | Population Healthy Nuclei (%) [3]: 55% | Population Hoechst High Intensity Objects (%) [3]: 15% | Population Membrane Permeable-Phenotype (%) [3]: 7% | Population Mitochondria Different-Phenotype (%) [3]: 46% | Population Mitotic Cells (%) [3]: 39% | Population Normal (%) [3]: 84% | Population Pyknosed Nuclei (%) [3]: 11% | Population Tubulin-Different-Phenotype (%) [3]: 27% | Total Cell Count [3]: 192 | Population Apoptotic (%) [4]: 33% | Population Fragmented Nuclei (%) [4]: 27% | Population Healthy Nuclei (%) [4]: 61% | Population Hoechst High Intensity Objects (%) [4]: 34% | Population Membrane Permeable-Phenotype (%) [4]: 3% | Population Mitochondria Different-Phenotype (%) [4]: 6% | Population Mitotic Cells (%) [4]: 66% | Population Normal (%) [4]: 65% | Population Tubulin-Different-Phenotype (%) [4]: 15% | Total Cell Count [4]: 82 | Population Apoptotic (%) [5]: 24% | Population Fragmented Nuclei (%) [5]: 14% | Population Healthy Nuclei (%) [5]: 61% | Population Hoechst High Intensity Objects (%) [5]: 6% | Population Membrane Permeable-Phenotype (%) [5]: 7% | Population Mitochondria Different-Phenotype (%) [5]: 20% | Population Mitotic Cells (%) [5]: 75% | Population Normal (%) [5]: 93% | Population Pyknosed Nuclei (%) [5]: 24% | Population Tubulin-Different-Phenotype (%) [5]: 16% | Total Cell Count [5]: 214 | Population Apoptotic (%) [6]: 45% | Population Fragmented Nuclei (%) [6]: 10% | Population Healthy Nuclei (%) [6]: 77% | Population Hoechst High Intensity Objects (%) [6]: 2% | Population Membrane Permeable-Phenotype (%) [6]: 4% | Population Mitochondria Different-Phenotype (%) [6]: 10% | Population Mitotic Cells (%) [6]: 54% | Population Normal (%) [6]: 97% | Population Pyknosed Nuclei (%) [6]: 12% | Population Tubulin-Different-Phenotype (%) [6]: 19% | Total Cell Count [6]: 43 | Population Apoptotic (%) [7]: 65% | Population Fragmented Nuclei (%) [7]: 36% | Population Healthy Nuclei (%) [7]: 50% | Population Hoechst High Intensity Objects (%) [7]: 18% | Population Membrane Permeable-Phenotype (%) [7]: 2% | Population Mitochondria Different-Phenotype (%) [7]: 47% | Population Mitotic Cells (%) [7]: 34% | Population Normal (%) [7]: 81% | Population Pyknosed Nuclei (%) [7]: 13% | Population Tubulin-Different-Phenotype (%) [7]: 15% | Total Cell Count [7]: 197 | Population Apoptotic (%) [8]: 50% | Population Fragmented Nuclei (%) [8]: 26% | Population Healthy Nuclei (%) [8]: 56% | Population Hoechst High Intensity Objects (%) [8]: 29% | Population Membrane Permeable-Phenotype (%) [8]: 0% | Population Mitochondria Different-Phenotype (%) [8]: 23% | Population Mitotic Cells (%) [8]: 50% | Population Normal (%) [8]: 70% | Population Pyknosed Nuclei (%) [8]: 17% | Population Tubulin-Different-Phenotype (%) [8]: 11% | Total Cell Count [8]: 90 | Population Apoptotic (%) [9]: 53% | Population Fragmented Nuclei (%) [9]: 16% | Population Healthy Nuclei (%) [9]: 54% | Population Hoechst High Intensity Objects (%) [9]: 4% | Population Membrane Permeable-Phenotype (%) [9]: 6% | Population Mitochondria Different-Phenotype (%) [9]: 34% | Population Mitotic Cells (%) [9]: 46% | Population Normal (%) [9]: 95% | Population Pyknosed Nuclei (%) [9]: 28% | Population Tubulin-Different-Phenotype (%) [9]: 15% | Total Cell Count [9]: 257 | Population Apoptotic (%) [10]: 55% | Population Fragmented Nuclei (%) [10]: 11% | Population Healthy Nuclei (%) [10]: 81% | Population Hoechst High Intensity Objects (%) [10]: 7% | Population Membrane Permeable-Phenotype (%) [10]: 15% | Population Mitochondria Different-Phenotype (%) [10]: 17% | Population Mitotic Cells (%) [10]: 44% | Population Normal (%) [10]: 92% | Population Pyknosed Nuclei (%) [10]: 7% | Population Tubulin-Different-Phenotype (%) [10]: 20% | Total Cell Count [10]: 55 | Population Apoptotic (%) [11]: 62% | Population Fragmented Nuclei (%) [11]: 45% | Population Healthy Nuclei (%) [11]: 33% | Population Hoechst High Intensity Objects (%) [11]: 20% | Population Membrane Permeable-Phenotype (%) [11]: 14% | Population Mitochondria Different-Phenotype (%) [11]: 36% | Population Mitotic Cells (%) [11]: 37% | Population Normal (%) [11]: 79% | Population Pyknosed Nuclei (%) [11]: 21% | Population Tubulin-Different-Phenotype (%) [11]: 21% | Total Cell Count [11]: 200 | Population Apoptotic (%) [12]: 69% | Population Fragmented Nuclei (%) [12]: 26% | Population Healthy Nuclei (%) [12]: 48% | Population Hoechst High Intensity Objects (%) [12]: 27% | Population Membrane Permeable-Phenotype (%) [12]: 8% | Population Mitochondria Different-Phenotype (%) [12]: 25% | Population Mitotic Cells (%) [12]: 30% | Population Normal (%) [12]: 72% | Population Pyknosed Nuclei (%) [12]: 26% | Population Tubulin-Different-Phenotype (%) [12]: 20% | Total Cell Count [12]: 127
